Where a SMILES comes first, the peptide text is derived from it. [ ]: non-standard residue; d: D form. The star is where a group is joined. Propanoyl(3-(4-F-phenyl)) = O=C(CCc1ccc(F)cc1)*; Propanoyl(3-(4-Cl-Ph)) = O=C(CCc1ccc(Cl)cc1)*; dPhe(4-Cl) = N[C@H](Cc1ccc(Cl)cc1)C(=O)O; Desaminotyrosyl = O=C(CCc1ccc(O)cc1)*; d1Nal = N[C@H](Cc1cccc2ccccc12)C(=O)O; d2Nal = N[C@H](Cc1ccc2ccccc2c1)C(=O)O; Lys(iPr) = CC(C)NCCCC[C@H](N)C(=O)O; NMeY = CN[C@@H](Cc1ccc(O)cc1)C(=O)O; d3Pal = N[C@H](Cc1cccnc1)C(=O)O; pGlu = O=C1CC[C@@H](C(=O)O)N1; Nicotinoyl = O=C(c1cccnc1)*; X1 = O=C(Cc1ccc(O)cc1)*
target: T1, Gonadotropin-releasing hormone receptor (Rattus norvegicus, UniProt P30969); assay: Inhibition of the in vitro binding of [125I]-labeled leuprolide to the rat pituitary luteinizing hormone releasing hormone (LHRH) receptor.
T1 sequence (P30969 whole entry): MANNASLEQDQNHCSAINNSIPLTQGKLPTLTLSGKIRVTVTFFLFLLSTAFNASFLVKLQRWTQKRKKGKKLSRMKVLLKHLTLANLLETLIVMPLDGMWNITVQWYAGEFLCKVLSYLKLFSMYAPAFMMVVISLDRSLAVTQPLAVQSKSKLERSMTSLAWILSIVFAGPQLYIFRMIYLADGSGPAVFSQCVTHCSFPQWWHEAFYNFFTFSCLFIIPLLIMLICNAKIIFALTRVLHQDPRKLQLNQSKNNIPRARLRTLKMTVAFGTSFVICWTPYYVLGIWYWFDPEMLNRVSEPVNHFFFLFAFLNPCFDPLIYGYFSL
Procedure, shortened: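 Rat pituitary LHRH receptor binding with 125I-labeled leuprolide as radioligand. pKI is the negative log of the analogue concentration inhibiting 50% of tracer binding. Compounds tested as TFA salts.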

| SMILES | Ki [nM] |
| --- | --- |
| CCNC(=O)[C@H]1CCCN1C(=O)[C@H](CCCN=C(N)N)NC(=O)[C@H](CC(C)C)NC(=O)[C@@H](Cc1c[nH]c2ccccc12)NC(=O)[C@H](Cc1ccc(O)cc1)NC(=O)[C@@H]1CCCN1C(=O)[C@H](Cc1c[nH]c2ccccc12)NC(=O)CCc1ccc(F)cc1 | 0.832 |
| CCNC(=O)[C@@H]1CCCN1C(=O)[C@H](CCCN=C(N)N)NC(=O)[C@H](CC(C)C)NC(=O)[C@@H](Cc1c[nH]c2ccccc12)NC(=O)[C@H](Cc1ccc(O)cc1)NC(=O)[C@H](CO)NC(=O)[C@H](Cc1c[nH]c2ccccc12)NC(=O)CCc1ccc(O)cc1 (Desaminotyrosyl-WSY[dW]LRP-NHEt) | 0.085 |
| CCNC(=O)[C@@H]1CCCN1C(=O)[C@H](CCCN=C(N)N)NC(=O)[C@H](CC(C)C)NC(=O)[C@@H](Cc1c[nH]c2ccccc12)NC(=O)[C@H](Cc1ccc(O)cc1)NC(=O)[C@H](CO)NC(=O)[C@H](Cc1c[nH]c2ccccc12)NC(=O)Cc1ccc(O)cc1 (X1-WSY[dW]LRP-NHEt) | 0.813 |
| CCNC(=O)[C@@H]1CCCN1C(=O)[C@H](CCCN=C(N)N)NC(=O)[C@H](CC(C)C)NC(=O)[C@@H](Cc1c[nH]c2ccccc12)NC(=O)[C@H](Cc1ccc(O)cc1)NC(=O)[C@H](CO)NC(=O)[C@H](Cc1ccc(O)cc1)NC(=O)CCc1ccc(Cl)cc1 ({Propanoyl(3-(4-Cl-Ph))}-YSY[dW]LRP-NHEt) | 0.076 |

The next compounds have a lower Ki than those just listed; values first:

| Ki [nM] | SMILES |
| --- | --- |
| 0.032 | CC(=O)N[C@H](Cc1ccc2ccccc2c1)C(=O)N[C@H](Cc1ccc(Cl)cc1)C(=O)N[C@H](Cc1cccnc1)C(=O)N[C@@H](CO)C(=O)N(C)[C@@H](Cc1ccc(O)cc1)C(=O)N[C@H](CCCCNC(=O)c1cccnc1)C(=O)N[C@@H](CC(C)C)C(=O)N[C@@H](CCCCNC(C)C)C(=O)N1CCC[C@H]1C(=O)N[C@H](C)C(N)=O (Ac-[d2Nal][dPhe(4-Cl)][d3Pal]S[NMeY][dK](Nicotinoyl)L[Lys(iPr)]P[dA]-NH2) |
| 0.025 | CCNC(=O)[C@@H]1CCCN1C(=O)[C@H](CCCN=C(N)N)NC(=O)[C@H](CC(C)C)NC(=O)[C@@H](Cc1c[nH]c2ccccc12)NC(=O)[C@H](Cc1ccc(O)cc1)NC(=O)[C@H](CO)NC(=O)[C@H](Cc1c[nH]c2ccccc12)NC(=O)[C@H](Cc1ccccc1)NC(=O)[C@@H]1CCC(=O)N1 ([pGlu]FWSY[dW]LRP-NHEt) |
| 0.018 | CCNC(=O)[C@@H]1CCCN1C(=O)[C@H](CCCN=C(N)N)NC(=O)[C@H](CC(C)C)NC(=O)[C@@H](Cc1c[nH]c2ccccc12)NC(=O)[C@H](Cc1ccc(O)cc1)NC(=O)[C@H](CO)NC(=O)[C@@H](Cc1ccc(O)cc1)NC(=O)CCc1ccc(Cl)cc1 ({Propanoyl(3-(4-Cl-Ph))}-[dY]SY[dW]LRP-NHEt) |
| 0.02 | CC(C)C[C@H](NC(=O)[C@@H](CCCCNC(=O)c1cccnc1)NC(=O)[C@H](Cc1ccc(O)cc1)N(C)C(=O)[C@H](CO)NC(=O)[C@@H](Cc1cccc2ccccc12)NC(=O)CCc1ccc(F)cc1)C(=O)N[C@@H](CCCCNC(C)C)C(=O)N1CCC[C@H]1C(=O)N[C@H](C)C(N)=O ({Propanoyl(3-(4-F-phenyl))}-[d1Nal]S[NMeY][dK](Nicotinoyl)L[Lys(iPr)]P[dA]-NH2) |

From BindingDB's records for doi:10.1021/jm00031a021 (Tap Pharmaceuticals, 1994)
